The target of experiment [1] is Glutamate receptor ionotropic, AMPA (Rattus norvegicus) (UniProt P19491+P19492+P19493+P19490). Briefly: Inhibition of Ionotropic glutamate receptor AMPA-preferring non-NMDA receptors was measured in oocytes expressing rat brain poly(A)+ RNA isolated from the cerebral cortex. The class given is cell-based. Conditions: Oocyte.
Experiment [2] concerns the target Glutamate NMDA receptor (Rattus norvegicus) (UniProt P35439+Q00959+Q00960+Q00961+Q62645+Q8VHN2+Q9R1M7). Put plainly: Inhibition of N-methyl-D-aspartate glutamate receptor was measured in oocytes expressing cloned rat brain receptor subunits (NR1A/2C). Format: cell-based. The settings on record: Oocyte. The gist of the method: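 Xenopus oocytes expressing cloned rat NR1A/2C subunits, voltage-clamped at -70 mV. Currents were evoked by 1 μM glycine plus 100 μM glutamate. The apparent dissociation constant (Kb) was calculated from current inhibition assuming simple competitive antagonism, and reported with 95% confidence intervals adjusted to the linear scale.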

The nature of experiment [3]: Selectivity index measured as the kb ratio of AMPA to that of NMDA. The gist of the method: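 Steady-state selectivity index: Kb at AMPA receptors (rat cortex poly(A)+ RNA oocytes, 10 μM AMPA) divided by Kb at NR1A/2C NMDA receptors (1 μM glycine, 100 μM glutamate), both from oocyte current inhibition at -70 mV.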
Experiment [4] has as its target Glutamate receptor ionotropic, NMDA 1 (Rattus norvegicus, UniProt P35439). Put plainly: Antagonism of N-methyl-D-aspartate glutamate receptor 1 sites using [3H]DCKA as a radioligand.

Regarding `CC1Cc2[nH]c(=O)c(=O)cc(O)c2CC1C` (stereo unspecified), the Kb came to 5300 nM in experiment [1] and 120 nM in experiment [2]. The Selectivity index in experiment [3] amounted to 44.

As for `CC1c2c(O)cc(=O)c(=O)[nH]c2C[C@H](Cl)[C@H]1Cl` (stereo partly specified), the Kb in experiment [1] worked out at 510 nM; in experiment [2], 4.1 nM. Also, the Selectivity index in experiment [3] amounted to 120.

Regarding `O=c1cc(O)c2c([nH]c1=O)C1CCC2C1` (stereo unspecified), in experiment [2], the Kb stood at 2800 nM. The Selectivity index in experiment [3] was 75.

On to `O=c1cc(O)c2c([nH]c1=O)C[C@H](Cl)[C@@H](Cl)C2`, for which, in experiment [4], the IC50 was found to be 130 nM. Further, the Kb was found to be 780 nM in experiment [1] and 42 nM in experiment [2]. For the same compound, the Selectivity index in experiment [3] is 19.

As to `O=c1cc(O)c2c([nH]c1=O)C1CCC2CC1`, the Kb in experiment [1] turned out to be 79000 nM; in experiment [2] it was 260 nM. For the same compound, the Selectivity index in experiment [3] was determined as 300.

Take `CCC1c2c(O)cc(=O)c(=O)[nH]c2C[C@H](Cl)[C@H]1Cl` (stereo partly specified): the Kb was found to be 720 nM in experiment [1] and 2.8 nM in experiment [2]. In addition, the Selectivity index in experiment [3] came out at 260.

With `O=c1cc(O)c2c([nH]c1=O)CCCC2`, the values for the Kb in experiment [1] and in experiment [2] were 23000 nM and 740 nM, respectively. Also, the Selectivity index in experiment [3] stood at 31.

By IC50 is commonly meant the midpoint of a concentration-inhibition curve. A high value points to lower potency.

Values taken from ChEMBL document CHEMBL1130388, “Synthesis of racemic 6,7,8,9-tetrahydro-3-hydroxy-1H-1-benzazepine-2,5-diones as antagonists of N-methyl-d-aspartate (NMDA) and alpha-amino-3-hydroxy-5-methylisoxazole-4-propionic acid (AMPA) receptors” (J Med Chem, 1997).
